Laboratory results reported in ChEMBL document CHEMBL1221342, “Synthesis and in vitro antitumor activity of new 4,5-dihydropyrazole derivatives” (Bioorg Med Chem, 2010).

Assays:
Format in all cases: functional
SF-268 = assay: Growth inhibition of human SF268 cells after 48 hrs by SRB assay; conditions: SF-268, 48 h
Method in brief: (§1)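 NCI 60-cell-line screen. Cells grown in RPMI1640 with 5% fetal calf serum and 2 mM L-glutamine, with inoculum density set by cell line. Preincubated 24 h, then given compound in DMSO at 10^-4 to 10^-8 M (five 10-fold steps) for 48 h continuous exposure. Growth measured by SRB protein assay. GI50, TGI and LC50 reported as –log molar.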

HL-60(TB) = assay: Growth inhibition of human HL-60(TB) cells after 48 hrs by SRB assay; conditions: HL-60, 48 h
Method in brief: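 NCI 60-cell-line screen: cells grown in RPMI1640 with 5% fetal calf serum and 2 mM L-glutamine, preincubated 24 h, then exposed to compound in DMSO at five concentrations (10^-4 to 10^-8 M) for 48 h continuous exposure. Growth estimated by sulforhodamine B protein assay; reported as pGI50 (-log molar concentration inhibiting net cell growth by 50%).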

Malme-3M = assay: Growth inhibition of human MALME-3M cells after 48 hrs by SRB assay; method in brief: as §1
SK-MEL-5 = assay: Growth inhibition of human SK-MEL-5 cells after 48 hrs by SRB assay; conditions: SK-MEL-5, 48 h; method in brief: as §1
MCF7 = assay: Growth inhibition of human MCF7 cells after 48 hrs by SRB assay; conditions: MCF7, 48 h; method in brief: as §1
SR = assay: Growth inhibition of human SR cells after 48 hrs by SRB assay; method in brief: as §1
SF-295 = assay: Growth inhibition of human SF295 cells after 48 hrs by SRB assay; conditions: SF-295, 48 h; method in brief: as §1
[1] = Growth inhibition of human […] cells after 48 hrs by SRB assay; method in brief: as §1
UO-31 = assay: Growth inhibition of human UO31 cells after 48 hrs by SRB assay; conditions: UO-31, 48 h; method in brief: as §1
TK-10 = assay: Growth inhibition of human TK10 cells after 48 hrs by SRB assay; conditions: TK-10, 48 h; method in brief: as §1
M14 = assay: Growth inhibition of human M14 cells after 48 hrs by SRB assay; conditions: M14, 48 h; method in brief: as §1
HCT-15 = assay: Growth inhibition of human HCT15 cells after 48 hrs by SRB assay; conditions: HCT-15, 48 h; method in brief: as §1
CCRF-CEM = assay: Growth inhibition of human CCRF-CEM cells after 48 hrs by SRB assay; method in brief: as §1
NCI-H460 = assay: Growth inhibition of human NCI-H460 cells after 48 hrs by SRB assay; conditions: NCI-H460, 48 h; method in brief: as §1
RXF 393 = assay: Growth inhibition of human RXF393 cells after 48 hrs by SRB assay; conditions: RXF 393, 48 h; method in brief: as §1
SW-620 = assay: Growth inhibition of human SW620 cells after 48 hrs by SRB assay; conditions: SW-620, 48 h; method in brief: as §1
NCI-H322M = assay: Growth inhibition of human NCI-H322M cells after 48 hrs by SRB assay; method in brief: as §1
K562 = assay: Growth inhibition of human K562 cells after 48 hrs by SRB assay; conditions: K562, 48 h; method in brief: as §1
PC-3 = assay: Growth inhibition of human PC3 cells after 48 hrs by SRB assay; conditions: PC-3, 48 h; method in brief: as §1
HT-29 = assay: Growth inhibition of human HT-29 cells after 48 hrs by SRB assay; conditions: HT-29, 48 h; method in brief: as §1
DU-145 = assay: Growth inhibition of human DU145 cells after 48 hrs by SRB assay; conditions: DU-145, 48 h; method in brief: as §1
BT-549 = assay: Growth inhibition of human BT549 cells after 48 hrs by SRB assay; conditions: BT-549, 48 h; method in brief: as §1
HCT-116 = assay: Growth inhibition of human HCT116 cells after 48 hrs by SRB assay; conditions: HCT-116, 48 h; method in brief: as §1
OVCAR-4 = assay: Growth inhibition of human OVCAR4 cells after 48 hrs by SRB assay; conditions: OVCAR-4, 48 h; method in brief: as §1
HOP-62 = assay: Growth inhibition of human HOP62 cells after 48 hrs by SRB assay; conditions: HOP-62, 48 h; method in brief: as §1
OVCAR-3 = assay: Growth inhibition of human OVCAR-3 cells after 48 hrs by SRB assay; conditions: OVCAR-3, 48 h; method in brief: as §1
KM12 = assay: Growth inhibition of human KM12 cells after 48 hrs by SRB assay; conditions: KM12, 48 h; method in brief: as §1
NCI-H522 = assay: Growth inhibition of human NCI-H522 cells after 48 hrs by SRB assay; conditions: NCI-H522, 48 h; method in brief: as §1
A498 = assay: Growth inhibition of human A498 cells after 48 hrs by SRB assay; conditions: A498, 48 h; method in brief: as §1
U-251 = assay: Growth inhibition of human U251 cells after 48 hrs by SRB assay; conditions: U-251, 48 h; method in brief: as §1
IGROV-1 = assay: Growth inhibition of human IGROV1 cells after 48 hrs by SRB assay; conditions: IGROV-1, 48 h; method in brief: as §1
T47D = assay: Growth inhibition of human T47D cells after 48 hrs by SRB assay; method in brief: as §1
SNB-75 = assay: Growth inhibition of human SNB75 cells after 48 hrs by SRB assay; conditions: SNB-75, 48 h; method in brief: as §1
HCC 2998 = assay: Growth inhibition of human HCC2998 cells after 48 hrs by SRB assay; conditions: HCC 2998, 48 h; method in brief: as §1

With `COc1ccc(/C=C\c2cc(OC)c(OC)c(OC)c2)cc1O` [COMBRETASTATIN A4] the GI50 (SF-268) was 126 nM, the TGI (SF-268; read-out: pTGI (converted)) was 50.1 µM and the GI50 (HL-60(TB)) was 31.6 nM. The TGI (HL-60(TB); read-out: pTGI (converted)) was 63.1 nM, the GI50 (Malme-3M) was 501 nM and the TGI (Malme-3M; read-out: pTGI (converted)) was 79.4 µM. For the same molecule, the GI50 (SK-MEL-5) was 10 nM, the TGI (SK-MEL-5; read-out: pTGI (converted)) was 10 nM and the GI50 (MCF7) was 39.8 nM. For the same molecule, the TGI (MCF7; read-out: pTGI (converted)) was 79.4 µM, the GI50 (SR) was 126 nM and the TGI (SR; read-out: pTGI (converted)) was 79.4 µM. The GI50 (SF-295) was 63.1 nM, the TGI (SF-295; read-out: pTGI (converted)) was 1260 nM and the GI50 [1] was 158 nM. It also gave a TGI ([1]; read-out: pTGI (converted)) of 6.31 µM, a GI50 (UO-31) of 200 nM and a TGI (UO-31; read-out: pTGI (converted)) of 50.1 µM. For the same molecule, the GI50 (TK-10) was 631 nM, the TGI (TK-10; read-out: pTGI (converted)) was 3.98 µM and the GI50 (M14) was 158 nM. The TGI (M14; read-out: pTGI (converted)) was 251 nM, the GI50 (HCT-15) was 31.6 nM and the TGI (HCT-15; read-out: pTGI (converted)) was 10 µM. For the same molecule, the GI50 (CCRF-CEM) was 100 nM, the TGI (CCRF-CEM; read-out: pTGI (converted)) was 5.01 µM and the GI50 (NCI-H460) was 31.6 nM. The TGI (NCI-H460; read-out: pTGI (converted)) was 63.1 µM, the GI50 (RXF 393) was 1000 nM and the TGI (RXF 393; read-out: pTGI (converted)) was 79.4 µM. The GI50 (SW-620) was 31.6 nM, the TGI (SW-620; read-out: pTGI (converted)) was 79.4 µM and the GI50 (NCI-H322M) was 79.4 nM. It also gave a TGI (NCI-H322M; read-out: pTGI (converted)) of 79.4 µM, a GI50 (K562) of 31.6 nM and a TGI (K562; read-out: pTGI (converted)) of 2000 nM. The GI50 (PC-3) was 39.8 nM, the TGI (PC-3; read-out: pTGI (converted)) was greater than 100 µM and the GI50 (HT-29) was 631 nM. The TGI (HT-29; read-out: pTGI (converted)) was 6.31 µM, the GI50 (DU-145) was 10 nM and the TGI (DU-145; read-out: pTGI (converted)) was greater than 100 µM. The GI50 (BT-549) was 10 nM, the TGI (BT-549; read-out: pTGI (converted)) was 2000 nM and the GI50 (HCT-116) was 31.6 nM. It also gave a TGI (HCT-116; read-out: pTGI (converted)) of 200 nM, a GI50 (OVCAR-4) of 251 nM and a TGI (OVCAR-4; read-out: pTGI (converted)) of 79.4 µM. For the same molecule, the GI50 (HOP-62) was 200 nM, the TGI (HOP-62; read-out: pTGI (converted)) was 2510 nM and the GI50 (OVCAR-3) was 39.8 nM. The TGI (OVCAR-3; read-out: pTGI (converted)) was 158 nM, the GI50 (KM12) was 50.1 nM and the TGI (KM12; read-out: pTGI (converted)) was 794 nM. For the same molecule, the GI50 (NCI-H522) was 31.6 nM, the TGI (NCI-H522; read-out: pTGI (converted)) was 3.98 µM and the GI50 (A498) was 50.1 nM. For the same molecule, the TGI (A498; read-out: pTGI (converted)) was 794 nM, the GI50 (U-251) was 50.1 nM and the TGI (U-251; read-out: pTGI (converted)) was 12.6 µM. It also gave a GI50 (IGROV-1) of 63.1 nM, a TGI (IGROV-1; read-out: pTGI (converted)) of 63.1 µM and a GI50 (T47D) of 50.1 µM. For the same molecule, the TGI (T47D; read-out: pTGI (converted)) was greater than 100 µM, the GI50 (SNB-75) was 794 nM and the TGI (SNB-75; read-out: pTGI (converted)) was 25.1 µM. It also gave a GI50 (HCC 2998) of 50.1 nM and a TGI (HCC 2998; read-out: pTGI (converted)) of 1260 nM.
